# AI-2 QS modul – Vibrio harveyi AI-2 quorum sensing modulators, primary screen, JMH597 strain, luminescence/OD600 ratio; Vibrio harveyi JMH597 AI-2 luminescence/OD600 ratio, 9 h; hits give low values; strain lacks LuxN and CqsS sensors; 0 = neutral-control median; activity change, % at 7.5 µM; 0.4% of 300,000 active; AID 2094, 2009; in the data active = activity change below about -75%, passing the limit was not always enough; inconclusive = no clear call, values can overlap the other calls;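 note: luminescence divided by OD600 gain over 9 h not by final OD600 alone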
# Cl transport mod – KCC2 cotransporter modulators, thallium flux, primary screen, cell-based, HEK293 KCC2, FluoZin-2 fluorescence, MLSMR; Solute carrier family 12 member 5 (Homo sapiens), Q9H2X9; KCC2 cells, thallium flux FluoZin-2 fluorescence; B-score of Tl+ flux slope (higher = more flux/activation; lower = inhibition) at 10 µM; 2.2% of 190,000 active; AID 1456, 2008;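 active = thallium flux slope and its plate-corrected score both differing from the plate sample mean at a set confidence after two filtering rounds, in either direction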;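 note: slope of fluorescence scaled to starting intensity during 10 to 20 s after thallium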
# hERG protect – hERG rescue from dofetilide block, primary screen, cell-based, CHO-hERG, FluxOR thallium flux, dofetilide IC70; AID 1511, 2009; dofetilide IC70 present; activation (rescue from dofetilide block), less the hit threshold, % at 10 µM; 0.51% of 310,000 active; Voltage-gated inwardly rectifying potassium channel KCNH2 (Homo sapiens), Q12809;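 active = activation above the mean of controls blocked by dofetilide plus 5 SD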;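 note: thallium influx through hERG after potassium depolarization seen as dye fluorescence rise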
# SUMO Mot1 rescue – yeast Mot1-301 growth rescue at high temperature, primary screen, SUMOylation pathway inhibitor project, S. cerevisiae, ATP luminescence, 38.5C; S. cerevisiae Mot1-301 growth rescue; percent above DMSO median, 100 means doubled; growth rescue, % at 18.8 µM; 1% of 320,000 active; AID 2716, 2010;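 active = every valid replicate shows activation above 250% relative to neutral control wells; inactive = the rest, any valid replicate at or below 250%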;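 note: OY570 slx delta 5 strain wells were the positive control but not used for scaling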
# KCNQ1 block – inhibitors of human KCNQ1 channel, primary screen, cell-based, thallium flux, high-throughput; CHO-K1 KCNQ1, FluxOR thallium flux fluorescence; hits give high values; AID 2642, 2010; Potassium voltage-gated channel subfamily KQT member 1 (Homo sapiens), P51787; B-score at 10 µM; 1.3% of 310,000 active;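 active = compounds whose thallium flux B-score, printed positive for inhibition, exceeds three library SD while starting fluorescence stays within three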;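 note: channel opened by potassium depolarization with thallium stimulus after 20 min compound exposure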
# KCNQ1 act – potentiators or activators of KCNQ1 channel, primary screen, cell-based, thallium flux, high-throughput. Potassium voltage-gated channel subfamily KQT member 1 (Homo sapiens), P51787. CHO-K1 KCNQ1, thallium flux FluxOR fluorescence; hits give high values. B-score at 10 µM. 0.35% of 310,000 active. AID 2648, 2010;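 active = fluorescence ratio B-score, a plate-corrected score, at least three library SD, with initial intensity B-score within 5 SD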
#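 System: CHO-K1 cells stably expressing KCNQ1 / Medium: assay buffer for compound exposure, DMSO matched across wells / Reagent: thallium- and potassium-containing depolarizing buffer / Compound: one concentration, matched DMSO / Incubation: 20 min compound pretreatment at room temperature / Measured by: kinetic FluxOR fluorescence, 10 s baseline plus 110 s post-stimulus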
# KCC2 sec1 – KCC2 modulators in sodium-free buffer, confirmation, cell-based, HEK293 KCC2, thallium flux, secondary assay | AID 1713, 2009 | shares compounds with Cl transport mod | 15% of 3,700 active | normalised thallium flux (F/F0 slope) at 10 µM | FluoZin2 fluorescence; hits give high values;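 active = thallium flux slope above the same plate's solvent-only control mean plus 3 SD; inconclusive = the two replicate wells disagree; inactive = no significant difference from solvent-only control wells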
# KCC2 bumet counter – thallium flux persisting under bumetanide in KCC2 cells, confirmation, counter-screen for KCC2 modulator project, cell-based, HEK293 KCC2, FluoZin2, secondary assay 3. shares compounds with Cl transport mod. HEK293-KCC2 + bumetanide/ouabain; hits give high values. normalized thallium flux at 10 µM. 49% of 3,700 active. AID 1714, 2009;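 active = thallium entry rate above the same plate's blocked-transporter control wells by more than 3 SD; inconclusive = the two repeat wells disagree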;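 note: raw slope of fluorescence over initial fluorescence between 10 and 20 s after thallium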
# KCC2 secondary2 – KCC2 modulators without ouabain present, confirmation, cell-based, HEK293 KCC2, thallium flux, FluoZin2, secondary assay 2. thallium flux FluoZin2 fluorescence; actives lie on both sides; F/F0 rise rate, 10–20 s post-thallium. normalized thallium flux at 10 µM. 23% of 3,700 active. shares compounds with Cl transport mod;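 active = thallium flux slope more than 3 SD above or below the plate's solvent-only control mean, mostly below; inconclusive = the two repeat wells disagreed; inactive = no significant shift from solvent-only controls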;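 note: raw slope with 0.1% DMSO as baseline and bumetanide as block control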
# HEK293 Tl flux – thallium flux modulation in parental HEK cells, confirmation, counter-screen for KCC2 modulator project, cell-based, counterscreen 1; shares compounds with Cl transport mod; HEK293 parental cells, thallium flux FluoZin2, ouabain; baseline-ratio fluorescence slope, 10–20 s after thallium; thallium flux rate (normalised fluorescence) at 10 µM; 46% of 3,700 active;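 active = thallium flux rate significantly above the same plate's solvent-only control wells, beyond their mean plus 3 SD; inconclusive = the two replicate wells gave conflicting results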
# KCC2 retest ouab – KCC2 inhibitors and activators, ouabain retest, confirmation, HEK-KCC2 cells | shares compounds with Cl transport mod | HEK293-KCC2, thallium flux FluoZin2 fluorescence; bidirectional: low = inhibitor, high = activator | raw Tl+ flux slope (below DMSO = inhibition, above = activation) at 10 µM | 48% of 3,700 active;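 active = thallium flux slope beyond 3 SD from same-plate DMSO control mean in most replicates, usually higher, sometimes lower; inconclusive = repeat tests gave conflicting results; inactive = no significant difference from controls in most replicates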;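 note: slope of initial-normalized fluorescence between seconds 10 and 20 after thallium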
# HEK counter2 – native HEK Tl+ uptake effects, second counter-screen – HEK cells, counterscreen 2, counter-screen for KCC2 modulator project, confirmation | thallium flux slope at 10 µM | HEK293 parental, thallium flux FluoZin-2 fluorescence slope | 33% of 3,700 active | shares compounds with Cl transport mod;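 active = thallium flux slope above the same plate's solvent-control mean plus 3 SD in both duplicate wells; inconclusive = duplicate wells that disagreed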;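 note: run without ouabain in cells lacking the KCC2 cotransporter; slope of fluorescence scaled to its starting value between 10 and 20 s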
# The depositor's hits bear a star; i = inactive; ? = inconclusive; . = no result shown. Only some compounds are listed: those with a hit (about 4.2% of all), similar ones and a draw of the others.
SMILES,AI-2 QS modul,Cl transport mod,hERG protect,SUMO Mot1 rescue,KCNQ1 block,KCNQ1 act,KCC2 sec1,KCC2 bumet counter,KCC2 secondary2,HEK293 Tl flux,KCC2 retest ouab,HEK counter2
COc1ccc(NC(=S)N/C(=N/S(=O)(=O)c2ccc(C)cc2)c2ccccc2)cc1,25,4.2*,-2,.,i,i,?,0.02*,0.032,0.013*,0.026*,0.012
Cc1cccc(C(=O)NC(=S)NNC(=O)Cc2ccccc2)c1,-91*,14*,-12,-20,i,i,0.019*,0.048*,0.037,0.025*,0.041*,0.015*
CCOC(=O)/C(N=Nc1c(C)n(C)n(-c2ccccc2)c1=O)=C(/O)c1ccccc1,6,-2.8,-4,-16,i,i,.,.,.,.,.,.
CC1=Nc2ccccc2/C1=C/c1sc(=N)n(-c2nccs2)c1O,20,-3.6*,-24,105,10*,i,0.0062,0.00052*,0.02*,0.0049*,0.0097*,0.0071*
Cc1cc(C(=O)Nc2ccc(Cl)c(S(=O)(=O)N3CCOCC3)c2)c2ccccc2n1,.,.,.,-18,.,.,.,.,.,.,.,.
CCCCn1c(SCC(=O)N2CCOCC2)nc2ccccc2c1=O,-1,.,-2,19,i,i,.,.,.,.,.,.
COc1ccc(NC(=O)CN2CCN(c3ccccn3)CC2)cc1Cl,23,.,-2,48,i,i,.,.,.,.,.,.
Cc1ccc(Cn2nnc3c(=O)[nH]c(C4CCN(S(=O)(=O)c5ccc(F)cc5)CC4)nc32)cc1,31,-3*,-10,-22,i,i,0.017,0.0048,0.025*,0.0072,0.014,0.011
CCn1cc(Br)c(C(=O)NC(=S)Nc2ccc(C(=O)OC)cc2)n1,16,6.2*,-3,-9,i,i,0.011,0.018*,0.034,0.013*,0.026,0.012*
CCOc1ccccc1N1CCN(CC(O)COC2CCCc3ccccc32)CC1 (configuration not stated),.,.,-16,-7,i,i,.,.,.,.,.,.
Cc1cc(C)c(C#N)c(N2CCN(Cc3ccccc3)CC2)n1,12,-3.7*,-9,.,i,i,0.017,0.0042,?,0.0067,0.014,0.0098
Cc1ccc(C(=O)CSc2nnc(-c3ccco3)n2Cc2ccccc2)cc1,17,-3.2*,-6,-1,i,i,0.0063,0.0036,0.031,?,0.013*,0.011
On1cnnc1-c1ccccc1,-8,.,-6,-3,i,i,.,.,.,.,.,.
O=C(NC(=S)Nc1cccc([N+](=O)[O-])c1)c1ccco1,11,28*,0,0,i,i,0.022*,0.079*,?,?,0.062*,0.025*
CCCOc1ccc(C2C(=O)N(C3CCCCC3)CC(=O)N2CCCOCC)cc1OC (configuration not stated),9,.,-8,-5,i,i,0.015,0.0045,0.027,0.0078,0.015,0.01
CN(C)S(=O)(=O)N(CC(=O)NCCSCc1ccccc1)c1ccccc1,13,-3.7*,-9,7,i,i,0.0062,0.006*,0.024*,0.0071,?,0.01
CCSc1nnc(NC(=O)c2cc(OC)c(OC)c(OC)c2)s1,11,-0.34,-1,54,i,i,.,.,.,.,.,.
Cc1nn(-c2ccccc2)c(C)c1/C=N/NC(=O)c1cc(C(C)(C)C)[nH]n1,18,.,-13,1,i,i,.,.,.,.,.,.
C=CCn1c(SCc2ccc(C(=O)O)cc2)nc2sc(C)c(C)c2c1=O,27,46*,8.2*,-8,i,16*,0.021*,0.053*,?,0.035*,0.05*,0.014*
CCc1n[nH]c2c1C(=O)CC(C)(C)C2,12,-0.028,-7,-1,i,i,.,.,.,.,.,.
Cc1ccc(S(=O)(=O)NCC(=O)OCc2nnc(-c3ccccc3)o2)cc1,9,.,-18,3,i,i,.,.,.,.,.,.
C=CCn1c(SCC(=O)c2ccccc2)nnc1-c1ccc2c(c1)OCO2,.,-2.3,.,0,.,.,0.01,0.0068,0.033,0.0075,0.021,?
COc1ccccc1C(C)NCC(=O)NC(=O)NCc1ccco1 (configuration not stated),15,.,-18,42,i,i,.,.,.,.,.,.
O=C(NCCc1nc(-c2ccccc2)cs1)c1ccc(Br)cc1,2,-3.6,-7,18,i,i,.,.,.,.,.,.
O=C(CN(C(=O)CCC(=O)Nc1nccs1)c1cccc(C(F)(F)F)c1)NCC1CCCO1 (configuration not stated),6,.,-5,-4,i,i,.,.,.,.,.,.

# Screens: PubChem BioAssay, several laboratories
